Laboratory results as given in PMC11041979 (International Journal of Nanomedicine, 2024).
Values after ≈ are worked out from the molar mass of the structure shown.

Columns and labels:
Water solubility assay = type: physicochemical
Outline: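 Saturated aqueous test-compound solutions were sonicated, centrifuged and diluted 10–500-fold. Carbon dots (3 mg/mL stock) were diluted to 10 levels, 1500–3.12 μg/mL. Samples were centrifuged at 10000 rpm for 10 min and filtered through 0.22 µm. HPLC used a C18 column at 30°C with 0.4% acetic acid water–acetonitrile 85:15 at 1.0 mL/min and detection at 318 nm. Calibration followed Chinese Pharmacopoeia methods.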

[1] = Pharmacokinetics of MA in rats after oral gavage; type: in vivo, Sprague-Dawley rats
Outline: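 Male Sprague-Dawley rats (200 ± 20 g), acclimatised 1 week, fasted 12 h with free water. Test compound given by gavage at 20 mg/kg (2 mg/mL) as an aqueous suspension or as a saturated suspension in carbon-dot solution (stirred 20 min). Orbital blood drawn 5–1440 min into heparin. Plasma protein-precipitated with acetonitrile:acetic acid 9:1, isomangiferin internal standard, UHPLC-MS/MS. Mean ± SD.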

[2] = literature value; cited from earlier work
[3] = Sprague-Dawley, rat, plasma, po, 20 mg/kg

solubility of MA in water with MC-CDs (Water solubility assay; aqueous MC-CDs solution, MC-CDs concentration exceeding 100 μg/mL): increases significantly
solubility (Water solubility assay; water, thermodynamic from solid): 115 µg/mL (≈ 273 µM)
maximum concentration ([1]; MA, oral, preliminary rat pharmacokinetics): 200 ng
AUC(0-t) [1, 3]: 1.52 ± 2.64 ng·h/mL
Cmax [1, 3]: 0.201 ± 0.0314 ng/mL
Tmax [1, 3]: 4 ± 1.42 h
half-life [1, 3]: 3.27 ± 2.18 h
SMILES: O=c1c2cc(O)c(O)cc2oc2cc(O)c([C@@H]3O[C@H](CO)[C@@H](O)[C@H](O)[C@H]3O)c(O)c12 [MA, Mangiferin]
Tmax after oral administration [2]: about 267.49 ± 108.29 min
